Results collected from several papers.
Lines come from different studies, so protocols differ.
Observed: metabolic stability

Structure (SMILES) | species | sample | concentration | pH | half-life [min]
O=C(O)CN(CCCc1ccccc1)CC(=O)N[C@H](CO)Cc1c[nH]cn1 | male mouse | liver microsomes | 1 µM | pH 7.4 | > 40
NC1(c2ccc(-c3nc4ccn5c(=O)[nH]nc5c4cc3-c3ccccc3)cc2)CCC1 | CD-1 mouse | liver microsomes | 1 µM | pH 7.4 | 85.8
COc1cc(C2Oc3cc([C@H]4Oc5cc(O)cc(O)c5C(=O)[C@@H]4O)ccc3OC2CO)ccc1O (stereo partly shown) | mouse | liver microsomes | 1 µM | – | 82.5
CCOC(=O)NS(=O)(=O)c1sc(CC(C)C)cc1-c1ccc2c(c1)CN(C(C)=O)C2 | mouse | liver microsomes | 1 µM | pH 7.4 | 21
COc1cccc(OC)c1CNC(=O)c1cc(C2NC(=O)NC(C)=C2C(=O)Nc2ccc3[nH]ncc3c2)ccc1F (stereo not shown) | CD-1 mouse | liver microsomes | 1 µM | pH 7.4 | < 4
CNC(=O)c1ccccc1Nc1cc(Nc2cc(C)c(C3CCN(CCCCCCNC(=O)COc4cccc5c4C(=O)N(C4CCC(=O)NC4=O)C5=O)CC3)cc2OC(C)C)ncc1C(F)(F)F (stereo not shown) | mouse | liver microsomes | – | – | 27
CN1CCC(Cc2cccc(CNC3(c4ccc(F)cc4)CCCC3)c2)CC1(C)C (racemic) | mouse | liver microsomes | 4.6 µM | pH 7.5 | ~60
O=C(Nc1ccc(CN2CCOCC2)c(C(F)(F)F)c1)c1ccc(C#Cc2cccc3cnccc23)cn1 | mouse | liver microsomes | – | – | 13.4
O=C(Nc1ccccc1)C1CCN(c2ncc(-c3ccc4c(c3)OCCCO4)s2)CC1 | mouse | liver microsomes | 1 µM | – | < 10
CCOC(=O)C1=C(C)N/C(=C/c2cc(C)n(Cc3ccc(C(F)(F)F)cc3)c2C)C1=O | mouse | liver microsomes | 1 µM | – | 17
CNC(=O)[C@H](Cc1c[nH]cn1)NC(=O)CN(CCCc1ccccc1)CC(=O)O | male mouse | liver microsomes | 1 µM | pH 7.4 | > 40
CCCCOC(=O)NS(=O)(=O)c1sc(CC(C)C)cc1-c1ccc(OC(F)(F)F)c(Cn2ccnc2)c1 | mouse | liver microsomes | 1 µM | pH 7.4 | 103
O=S(=O)(Nc1cccc(-c2nnn[nH]2)c1)c1ccc(C(F)(F)F)c(F)c1 | mouse | liver microsomes | – | – | 174
CCOC(=O)C1=C(C)N/C(=C/c2cc(C)n(-c3ccc(N(C)C)cc3)c2C)C1=O | mouse | liver microsomes | 1 µM | – | 31
Cc1noc([C@H](Cc2c[nH]cn2)NC(=O)CN(CCCc2ccccc2)CC(=O)O)n1 | male mouse | liver microsomes | 1 µM | pH 7.4 | > 40
O=C(N[C@H](Cc1c[nH]c2ccccc12)C(=O)Nc1ccncc1)c1ccc(-c2ccc(F)c(F)c2)cc1F | mouse | liver microsomes | – | – | 39
CCOC(=O)NS(=O)(=O)c1sc(CC(C)C)cc1-c1ccc2c(c1)CN(C)C(=O)C2 | mouse | liver microsomes | 1 µM | pH 7.4 | 23
CCOC(=O)C1=C(C)N/C(=C/c2cc(C)n(-c3ccc(Br)cc3)c2C)C1=O | mouse | liver microsomes | 1 µM | – | 28
O=S(=O)(Nc1cccc(-c2nnn[nH]2)c1)c1cc(Cl)c(Cl)cc1Cl | mouse | liver microsomes | – | – | 48
Fc1ccc2nc(Cc3c[nH]c4c(F)cccc34)[nH]c2c1 | mouse | liver microsomes | – | pH 7.4 | 7.2
N=C(N)N1CC=C(c2coc(C(=O)Nc3ccc(C4=CCN(C(=N)N)CC4)c(F)c3)c2)CC1 | CD-1 mouse | liver microsomes | 1 µM | – | > 60
O=C(Nc1ccc2sc(-c3ccc(F)c(F)c3)nc2c1)N1CC[C@H](F)C1 | mouse | liver microsomes | 1.5 µM | – | ≥ 60
CC(C)Oc1cccc(-c2cnc(N3CCC(C(N)=O)CC3)s2)c1 | mouse | liver microsomes | 1 µM | – | > 30
CC[C@@H]1C=CC(=O)O[C@@H]1C[C@@H](O)[C@H](C)[C@H](O)[C@@H](C)Cc1ccc(F)cc1 | mouse | liver microsomes | – | – | 3
CCCC[S+]([O-])c1sc2nc(-c3cccs3)ccc2c1N (stereo not shown) | female CD-1 mouse | liver S9 | 2 µM | pH 7.5 | 13
CCOC(=O)C1=C(C)N/C(=C/c2cc(C)n(-c3ccc(Cl)cc3)c2C)C1=O | mouse | liver microsomes | 1 µM | – | 24
O=C(CC1Cc2ccccc2C1)N[C@H](CN1CCCC1)[C@H](O)c1ccc2c(c1)OCCO2 | mouse | liver microsomes | – | – | 2.5
O=C(OC(C(F)(F)F)C(F)(F)F)N1Cc2ccc(OCCN3CCOCC3)cc2C1 | mouse | liver microsomes | – | – | 7

Structure (SMILES) | species | sample | concentration | pH | half-life [min]
O=S(=O)(Nc1cccc(-c2nnn[nH]2)c1)c1ccc(Cl)c2nonc12 | mouse | liver microsomes | – | – | 81
C=CC(=O)Nc1ccc(N2CCC[C@@H](Nc3ncc(Cl)c(-c4c[nH]c5ccccc45)n3)C2)cc1 | mouse | liver microsomes | – | – | 7.2
CCOC(=O)C1=C(C)N/C(=C/c2ccn(-c3ccccc3C(F)(F)F)c2)C1=O | mouse | liver microsomes | 1 µM | – | 11
CC[C@@H]1C=CC(=O)O[C@@H]1C[C@@H](OC)[C@H](C)[C@H](OC)[C@@H](C)Cc1ccc(F)cc1 | mouse | liver microsomes | – | – | < 2.3
C=CC(=O)Nc1cc(OC)c(N2CCC[C@@H](Nc3ncc(Cl)c(-c4c[nH]c5ccccc45)n3)C2)cc1C | mouse | liver microsomes | – | – | 4.3
O=[N+]([O-])c1ccc(CNc2nc(NCc3cccc(C(F)(F)F)c3)nc3[nH]cnc23)cc1 | mouse | liver microsomes | 1 µM | pH 7.4 | 9
CCOC(=O)NS(=O)(=O)c1sc(CC(C)C)cc1-c1ccc2c(c1)CN(C(=O)OCC)C2 | mouse | liver microsomes | 1 µM | pH 7.4 | 2.1
CCS(=O)(=O)Nc1cccc(-c2cn(C)c(=O)c3ccccc23)c1 | mouse | liver microsomes | – | – | 11
N=c1c2c(-c3ccccc3)c(-c3ccccc3)n(CCc3ccccc3)c2ncn1[C@H]1CC[C@H](O)CC1 | male CD-1 mouse | liver microsomes | 1 µM | pH 7.4 | > 120
CCOC(=O)C1=C(C)N/C(=C/c2ccn(-c3ccc(C(F)(F)F)cc3)c2)C1=O | mouse | liver microsomes | 1 µM | – | 12
Cc1cc(S(=O)(=O)Nc2cccc(-c3nnn[nH]3)c2)ccc1C(F)(F)F | mouse | liver microsomes | – | – | 133
Cc1c(CN2CCC(Nc3ncnc4sc(CC(F)(F)F)cc34)CC2)c(O)cc2[nH]c(C#N)cc12 | CD-1 mouse | liver microsomes | 1 µM | pH 7.4 | > 30
CN1CCN(Cc2cc(CNC3(c4ccccc4F)CCCC3)ccc2O)CC1 | mouse | liver microsomes | 4.6 µM | pH 7.5 | 12
O=c1ccc2ccc(O)cc2o1 | mouse | liver S9 | 2 µM | pH 7.4 | 4.71
Cc1ccc(S(=O)(=O)Nc2cccc(-c3nnn[nH]3)c2)cc1C(F)(F)F | mouse | liver microsomes | – | – | 38
O=C(Nc1ccc(Cl)c(Cl)c1)c1ccc(N2CCNCC2)c([N+](=O)[O-])c1 | CD-1 mouse | liver microsomes | 1 µM | pH 7.4 | > 110
Cc1ccc(-c2cnc(N3CCC(C(N)=O)CC3)s2)cc1 | mouse | liver microsomes | 1 µM | – | < 10
CCOC(=O)C1=C(C)N/C(=C/c2cc(C)n(-c3ccc(N4CCOCC4)cc3)c2C)C1=O | mouse | liver microsomes | 1 µM | – | 57
NC[C@@H]1O[C@H](O[C@H]2[C@@H](O)[C@H](O[C@@H]3[C@@H](O)[C@H](N)C[C@H](N)[C@H]3O[C@H]3O[C@H](CO)[C@@H](O)[C@H](O)[C@H]3N)O[C@@H]2CO)[C@H](N)[C@@H](O)[C@@H]1O | mouse | liver microsomes | 25 µM | pH 7.4 | 143
CCNc1nc2c(c(N3CC(=O)Nc4cc(OC)ccc43)n1)CCC2 | mouse | liver microsomes | – | – | 5.7
Cc1noc(C)c1-c1ccc2nc(C(=O)NC3CCN(C)CC3)nc(NCc3cccc(Cl)c3)c2c1 | mouse | liver microsomes | – | – | 28
O=c1ccc2ccccc2o1 | mouse | liver microsomes | 50 µM | pH 7.4 | 72
CCCN(C)Cc1cc(-c2[nH]c3cccc(F)c3c(=O)c2C)ccc1Cc1ccc(OC(F)(F)F)cc1 | mouse | liver microsomes | – | – | 3.47
CCOC(=O)C1=C(C)N/C(=C/c2cc(C)n(-c3cccnc3)c2C)C1=O | mouse | liver microsomes | 1 µM | – | 21
O=C1CCN(C(=O)Nc2ccc(F)c(Cl)c2)[C@H]2CCCC[C@@H]12 (relative stereo) | mouse | liver microsomes | – | – | > 32
COC(=O)c1csc(C(=O)c2c[nH]c3ccccc23)n1 | mouse | liver microsomes | – | – | 11
C/C(=N\OCCN)c1cccc(C(C)(C)NC(=O)Nc2ccc(Cl)c([N+](=O)[O-])c2)c1 | mouse | liver microsomes | – | – | > 120
